Data taken from ChEMBL document CHEMBL5653631, “A Potent and Selective ULK1 Inhibitor Suppresses Autophagy and Sensitizes Cancer Cells to Nutrient Stress” (iScience, 2018).

Assays:
[1] = target: Dual specificity tyrosine-phosphorylation-regulated kinase 1B (Homo sapiens) (UniProt Q9Y463); assay: Inhibition of human recombinant DYRK1B at 500 nM in presence of ATP by radiometric assay relative to control
[2] = target: Ribosomal protein S6 kinase alpha-2 (Homo sapiens) (UniProt Q15349); assay: Inhibition of human recombinant RSK3 at 15 nM related to control ULK1
[3] = target: T1, Dual specificity protein kinase TTK (Homo sapiens) (UniProt P33981); assay: Inhibition of human recombinant TTK at 15 nM in presence of ATP by radiometric assay relative to control
T1 sequence (whole entry): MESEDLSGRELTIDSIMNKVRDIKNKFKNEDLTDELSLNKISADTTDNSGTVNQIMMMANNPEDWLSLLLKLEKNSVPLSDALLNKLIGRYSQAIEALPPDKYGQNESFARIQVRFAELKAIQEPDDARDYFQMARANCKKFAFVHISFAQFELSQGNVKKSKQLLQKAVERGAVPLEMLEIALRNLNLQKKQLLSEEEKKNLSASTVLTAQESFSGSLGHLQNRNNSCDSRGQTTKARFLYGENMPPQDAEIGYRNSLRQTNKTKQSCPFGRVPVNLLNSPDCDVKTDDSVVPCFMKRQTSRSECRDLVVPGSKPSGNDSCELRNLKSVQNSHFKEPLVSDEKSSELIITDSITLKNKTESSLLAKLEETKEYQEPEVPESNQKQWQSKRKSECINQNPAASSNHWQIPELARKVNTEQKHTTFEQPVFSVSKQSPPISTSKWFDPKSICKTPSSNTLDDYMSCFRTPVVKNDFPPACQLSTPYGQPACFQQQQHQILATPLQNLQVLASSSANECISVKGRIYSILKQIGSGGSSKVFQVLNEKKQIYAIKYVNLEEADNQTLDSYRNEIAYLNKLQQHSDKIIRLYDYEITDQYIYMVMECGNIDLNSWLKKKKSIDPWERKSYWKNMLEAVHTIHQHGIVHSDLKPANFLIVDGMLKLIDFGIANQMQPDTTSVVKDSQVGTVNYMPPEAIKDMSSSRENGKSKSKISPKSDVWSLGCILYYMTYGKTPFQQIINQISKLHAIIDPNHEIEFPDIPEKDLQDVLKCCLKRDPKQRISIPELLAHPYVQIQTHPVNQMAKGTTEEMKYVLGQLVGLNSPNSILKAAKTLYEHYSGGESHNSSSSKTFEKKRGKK

[4] = target: Serine/threonine-protein kinase B-raf (Homo sapiens) (UniProt P15056); assay: Inhibition of human recombinant BRAF at 15 nM in presence of ATP by radiometric assay relative to control
Summary of the method: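 Part of a radiometric in vitro activity panel of 327 recombinant human kinases. Each kinase was tested in duplicate at one inhibitor concentration. Activity remaining was expressed as a percentage of the vehicle control, and percent inhibition was taken as 100 minus that value.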

[5] = target: Serine/threonine-protein kinase SIK1 (Homo sapiens) (UniProt P57059); assay: Inhibition of human recombinant SIK at 15 nM related to control ULK1
[6] = target: T2, Inhibitor of nuclear factor kappa-B kinase subunit beta (Homo sapiens) (UniProt O14920); assay: Inhibition of human recombinant IKKb at 15 nM in presence of ATP by radiometric assay relative to control
T2 sequence (whole entry): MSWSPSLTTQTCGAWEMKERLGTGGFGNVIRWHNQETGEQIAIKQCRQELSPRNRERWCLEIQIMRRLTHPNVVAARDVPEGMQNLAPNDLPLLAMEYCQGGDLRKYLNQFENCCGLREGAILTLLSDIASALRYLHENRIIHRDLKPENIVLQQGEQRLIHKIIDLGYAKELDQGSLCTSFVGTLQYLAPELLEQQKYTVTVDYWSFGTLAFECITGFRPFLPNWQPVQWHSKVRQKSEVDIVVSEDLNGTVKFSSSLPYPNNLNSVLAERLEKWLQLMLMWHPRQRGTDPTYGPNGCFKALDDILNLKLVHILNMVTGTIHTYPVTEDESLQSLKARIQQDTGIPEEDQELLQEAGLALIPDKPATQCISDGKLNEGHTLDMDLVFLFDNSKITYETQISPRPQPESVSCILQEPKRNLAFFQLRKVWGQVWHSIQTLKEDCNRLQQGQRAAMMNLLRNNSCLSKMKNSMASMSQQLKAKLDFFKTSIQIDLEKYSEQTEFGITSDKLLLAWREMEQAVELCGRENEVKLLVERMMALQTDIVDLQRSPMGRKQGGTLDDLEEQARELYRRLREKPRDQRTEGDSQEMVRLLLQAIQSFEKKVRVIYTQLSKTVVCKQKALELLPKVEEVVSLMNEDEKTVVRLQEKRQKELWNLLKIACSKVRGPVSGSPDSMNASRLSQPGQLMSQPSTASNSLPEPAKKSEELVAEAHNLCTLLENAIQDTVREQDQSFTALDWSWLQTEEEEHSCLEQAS

Sequence of Serine/threonine-protein kinase SIK1 (Homo sapiens) (P57059 whole entry): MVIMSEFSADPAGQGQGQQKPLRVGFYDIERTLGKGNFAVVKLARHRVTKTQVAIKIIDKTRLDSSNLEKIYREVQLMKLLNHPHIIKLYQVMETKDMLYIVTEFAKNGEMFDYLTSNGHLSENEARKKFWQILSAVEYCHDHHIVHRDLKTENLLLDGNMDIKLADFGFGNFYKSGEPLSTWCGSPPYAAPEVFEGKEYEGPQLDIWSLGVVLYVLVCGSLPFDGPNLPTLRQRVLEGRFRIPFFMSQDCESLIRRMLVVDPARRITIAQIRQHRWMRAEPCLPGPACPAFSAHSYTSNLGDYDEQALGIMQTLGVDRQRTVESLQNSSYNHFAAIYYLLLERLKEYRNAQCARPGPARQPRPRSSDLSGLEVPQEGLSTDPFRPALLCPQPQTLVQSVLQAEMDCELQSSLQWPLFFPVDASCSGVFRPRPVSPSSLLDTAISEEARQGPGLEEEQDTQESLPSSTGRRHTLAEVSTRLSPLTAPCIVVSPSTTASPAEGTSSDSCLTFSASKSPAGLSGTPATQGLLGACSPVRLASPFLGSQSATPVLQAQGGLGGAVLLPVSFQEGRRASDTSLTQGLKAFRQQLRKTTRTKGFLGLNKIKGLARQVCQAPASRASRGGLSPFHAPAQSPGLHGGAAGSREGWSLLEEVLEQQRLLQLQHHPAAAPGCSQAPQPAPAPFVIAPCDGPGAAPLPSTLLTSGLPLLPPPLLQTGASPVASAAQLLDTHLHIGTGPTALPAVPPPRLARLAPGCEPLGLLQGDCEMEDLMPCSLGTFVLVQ
Sequence of Serine/threonine-protein kinase B-raf (Homo sapiens) (P15056 whole entry): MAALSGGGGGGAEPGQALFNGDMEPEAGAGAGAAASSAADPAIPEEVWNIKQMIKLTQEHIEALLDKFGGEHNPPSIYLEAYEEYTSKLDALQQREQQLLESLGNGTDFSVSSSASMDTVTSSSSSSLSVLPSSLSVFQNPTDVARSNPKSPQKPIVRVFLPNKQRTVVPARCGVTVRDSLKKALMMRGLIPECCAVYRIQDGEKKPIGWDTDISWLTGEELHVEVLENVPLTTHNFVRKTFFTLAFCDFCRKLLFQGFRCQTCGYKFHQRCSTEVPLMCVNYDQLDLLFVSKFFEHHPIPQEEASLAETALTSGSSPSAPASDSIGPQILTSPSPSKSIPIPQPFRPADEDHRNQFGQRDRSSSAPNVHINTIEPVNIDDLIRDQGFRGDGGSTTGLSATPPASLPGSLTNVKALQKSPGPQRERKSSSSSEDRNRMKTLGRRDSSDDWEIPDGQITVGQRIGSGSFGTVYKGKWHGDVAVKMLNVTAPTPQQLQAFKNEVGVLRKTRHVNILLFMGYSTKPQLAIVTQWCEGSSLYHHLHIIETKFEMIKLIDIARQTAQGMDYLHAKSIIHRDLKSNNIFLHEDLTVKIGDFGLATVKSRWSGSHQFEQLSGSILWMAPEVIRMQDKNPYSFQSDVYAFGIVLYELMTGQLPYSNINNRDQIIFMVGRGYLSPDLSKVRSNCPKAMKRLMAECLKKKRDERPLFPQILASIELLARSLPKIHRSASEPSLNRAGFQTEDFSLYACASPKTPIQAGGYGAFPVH
Sequence of Dual specificity tyrosine-phosphorylation-regulated kinase 1B (Homo sapiens) (Q9Y463 whole entry, looked up): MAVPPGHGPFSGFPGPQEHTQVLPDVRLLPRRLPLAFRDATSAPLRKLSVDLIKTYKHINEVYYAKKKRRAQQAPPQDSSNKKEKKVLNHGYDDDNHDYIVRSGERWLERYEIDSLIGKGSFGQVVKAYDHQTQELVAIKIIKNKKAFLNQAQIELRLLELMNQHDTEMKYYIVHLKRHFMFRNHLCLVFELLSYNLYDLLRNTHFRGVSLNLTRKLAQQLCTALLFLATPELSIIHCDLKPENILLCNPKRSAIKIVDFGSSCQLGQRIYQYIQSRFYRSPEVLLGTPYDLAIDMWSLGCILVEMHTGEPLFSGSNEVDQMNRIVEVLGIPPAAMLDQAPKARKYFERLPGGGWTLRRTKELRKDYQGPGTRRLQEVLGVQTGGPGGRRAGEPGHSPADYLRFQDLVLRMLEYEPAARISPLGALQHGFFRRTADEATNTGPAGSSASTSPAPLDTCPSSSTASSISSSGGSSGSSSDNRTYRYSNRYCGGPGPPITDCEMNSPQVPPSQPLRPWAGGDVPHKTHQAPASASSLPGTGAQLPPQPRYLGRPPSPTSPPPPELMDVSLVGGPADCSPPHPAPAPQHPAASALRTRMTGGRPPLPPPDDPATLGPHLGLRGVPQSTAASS
Sequence of Ribosomal protein S6 kinase alpha-2 (Homo sapiens) (Q15349 whole entry): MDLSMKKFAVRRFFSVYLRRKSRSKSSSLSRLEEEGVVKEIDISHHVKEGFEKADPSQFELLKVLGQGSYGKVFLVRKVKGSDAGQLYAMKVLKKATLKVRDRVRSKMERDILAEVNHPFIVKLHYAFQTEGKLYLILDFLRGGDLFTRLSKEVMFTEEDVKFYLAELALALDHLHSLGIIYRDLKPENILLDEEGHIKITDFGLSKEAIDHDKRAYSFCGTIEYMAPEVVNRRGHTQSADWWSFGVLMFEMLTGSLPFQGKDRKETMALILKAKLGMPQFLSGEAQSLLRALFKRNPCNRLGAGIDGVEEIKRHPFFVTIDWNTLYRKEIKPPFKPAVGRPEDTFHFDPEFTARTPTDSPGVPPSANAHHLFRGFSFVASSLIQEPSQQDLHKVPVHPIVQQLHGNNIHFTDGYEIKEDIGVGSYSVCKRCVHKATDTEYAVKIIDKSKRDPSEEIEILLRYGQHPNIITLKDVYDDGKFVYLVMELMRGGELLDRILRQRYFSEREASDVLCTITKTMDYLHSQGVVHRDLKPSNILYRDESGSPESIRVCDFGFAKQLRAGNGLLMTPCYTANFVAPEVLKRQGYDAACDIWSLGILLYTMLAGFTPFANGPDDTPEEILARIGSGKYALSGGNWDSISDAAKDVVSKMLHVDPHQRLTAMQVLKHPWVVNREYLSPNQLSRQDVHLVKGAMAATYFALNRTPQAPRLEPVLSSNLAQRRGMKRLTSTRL

| inhibition [1] [%] | fold change (FC) [2] | inhibition [3] [%] | inhibition [4] [%] | fold change (FC) [5] | inhibition [6] [%] | SMILES |
| --- | --- | --- | --- | --- | --- | --- |
| 0 | – | – | – | – | – | CNC(=O)c1ccccc1Oc1nc(Nc2cc(OC)c(OC)c(OC)c2)ncc1Br |
| – | 0.03 | 22 | 11 | 0.84 | 0 | CC(C)[C@H](NC(=O)c1cc(-c2cnn3cc(-c4ccc(OCCN5CCCCC5)cc4)cnc23)cs1)C(F)(F)F |
